These compounds were tested on NIH3T3 (assay: Cytotoxicity against mouse 3T3 cells by phenyltetrazolium bromide assay). Details: not given; call rule not given here.
Assay type: functional, cell-based
Summary of the method: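 Murine 3T3 fibroblasts; proliferation measured by MTT assay, with IC50 reported. Each value is the mean of three determinations; Student's t test, p < 0.05.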

Compound	IC50 [µM]
CCC1(c2ccc(CSc3ccccc3Cl)cc2)Oc2ccccc2-n2cccc2C1=O (racemic)	97.8
CCC1(c2ccc(CSc3cccc(C(F)(F)F)c3)cc2)Oc2ccccc2-n2cccc2C1=O (racemic)	44.6
CCC1(c2ccc(CSc3ccc(Br)cc3)cc2)Oc2ccccc2-n2cccc2C1=O (racemic)	47.6
CCC1(c2ccc(CSc3ccc(I)cc3)cc2)Oc2ccccc2-n2cccc2C1=O (racemic)	43.5

The compounds below were run against T1, Adenosine deaminase (Bos taurus) (UniProt P56658) (assay: Inhibition of bovine ADA at 100 uM by spectrophotometric analysis). Details: not given.
T1 sequence (whole entry): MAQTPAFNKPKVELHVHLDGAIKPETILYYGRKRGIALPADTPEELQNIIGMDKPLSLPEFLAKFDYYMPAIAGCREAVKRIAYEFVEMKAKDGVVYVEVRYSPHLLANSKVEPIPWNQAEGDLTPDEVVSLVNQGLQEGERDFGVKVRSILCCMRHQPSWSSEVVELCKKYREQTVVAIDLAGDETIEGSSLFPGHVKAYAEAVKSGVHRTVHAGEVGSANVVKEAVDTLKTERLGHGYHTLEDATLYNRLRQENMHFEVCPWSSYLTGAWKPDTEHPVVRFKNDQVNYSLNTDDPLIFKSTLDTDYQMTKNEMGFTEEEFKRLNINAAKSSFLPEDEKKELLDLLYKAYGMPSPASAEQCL
Summary of the method: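 Adenosine deaminase assayed at 30 C with 50 μM Ado, 50 mM potassium phosphate pH 7.2 and 0.3 nM enzyme. Deamination was followed as A262 change over 2 min. Compound tested at 100 μM, with DMSO at most 4% final and a substrate-free blank. Percent inhibition from two determinations in triplicate.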

Compound	inhibition [%]
CCC1(c2ccc(CSc3ccccc3Cl)cc2)Oc2ccccc2-n2cccc2C1=O (racemic)	6.5
CCC1(c2ccc(CSc3cccc(C(F)(F)F)c3)cc2)Oc2ccccc2-n2cccc2C1=O (racemic)	2.7
CCC1(c2ccc(CSc3ccc(F)cc3)cc2)Oc2ccccc2-n2cccc2C1=O (racemic)	13
C#Cc1ccc(SCc2ccc(C3(CC)Oc4ccccc4-n4cccc4C3=O)cc2)cc1 (racemic)	16

These compounds were tested against Adenosine kinase (Homo sapiens, UniProt P55263) (assay: Inhibition of human adenosine kinase). Details: not given.
Chain of Adenosine kinase (P55263 whole entry): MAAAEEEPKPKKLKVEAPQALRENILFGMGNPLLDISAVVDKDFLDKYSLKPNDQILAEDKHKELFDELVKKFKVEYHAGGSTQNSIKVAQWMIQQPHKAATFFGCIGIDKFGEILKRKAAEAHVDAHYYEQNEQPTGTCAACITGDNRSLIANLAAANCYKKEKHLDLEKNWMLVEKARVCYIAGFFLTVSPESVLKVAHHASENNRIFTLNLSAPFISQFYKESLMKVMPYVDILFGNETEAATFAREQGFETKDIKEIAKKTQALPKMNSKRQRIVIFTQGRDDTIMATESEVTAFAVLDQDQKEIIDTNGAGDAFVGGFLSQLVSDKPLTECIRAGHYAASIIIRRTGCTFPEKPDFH

Compound	IC50
CC(=O)OC1=C(c2ccccc2)Oc2ccccc2-n2cccc21	Not Active
CC(=O)OC1=C(c2ccccc2)Sc2ccccc2-n2cccc21	Not Active

Same assay, conditions: read-out: IC50

Compound	IC50 [µM]
CCC1(c2cccc(C)c2)Oc2ccccc2-n2cccc2C1=O (racemic)	150
CCC1(c2ccc(CSc3cccc(OC)c3)cc2)Oc2ccccc2-n2cccc2C1=O (racemic)	12.5
CCC1(c2ccc(CSc3ccc(I)cc3)cc2)Sc2ccccc2-n2cccc2C1=O (racemic)	2.2
CN(C)c1ccc2n1-c1ccccc1SC(c1ccccc1)C2=O (racemic)	> 1000
CCC1(c2ccc(CSc3ccccc3F)cc2)Oc2ccccc2-n2cccc2C1=O (racemic)	4.5
CCC1(c2ccc(CSc3ccccc3Cl)cc2)Oc2ccccc2-n2cccc2C1=O (racemic)	1
CCC1(c2ccc(CSc3cccc(C)c3)cc2)Oc2ccccc2-n2cccc2C1=O (racemic)	21.4
CCC1(c2ccc(CSc3cccc(F)c3)cc2)Oc2ccccc2-n2cccc2C1=O (racemic)	4
CCC1(c2ccc(CSc3cccc(Cl)c3)cc2)Oc2ccccc2-n2cccc2C1=O (racemic)	3.5
CCC1(c2ccc(CSc3cccc(C(F)(F)F)c3)cc2)Oc2ccccc2-n2cccc2C1=O (racemic)	2.5
CCC1(c2ccc(CSc3cccc(OC(F)(F)F)c3)cc2)Oc2ccccc2-n2cccc2C1=O (racemic)	3.2
CCC1(c2ccc(CSc3ccc(F)cc3)cc2)Oc2ccccc2-n2cccc2C1=O (racemic)	1
CCC1(c2ccc(CSc3ccc(Br)cc3)cc2)Oc2ccccc2-n2cccc2C1=O (racemic)	2
CCC1(c2ccc(CSc3ccc(I)cc3)cc2)Oc2ccccc2-n2cccc2C1=O (racemic)	2.5
CCC1(c2ccc(CSc3ccc([N+](=O)[O-])cc3)cc2)Oc2ccccc2-n2cccc2C1=O (racemic)	6.2
CCC1(c2ccc(CSc3ccc(OC(F)(F)F)cc3)cc2)Oc2ccccc2-n2cccc2C1=O (racemic)	6.7
CCC1(c2ccc(CSc3ccc(OC)cc3)cc2)Oc2ccccc2-n2cccc2C1=O (racemic)	14
CCC1(c2ccc(CSc3ccc(C#C[Si](C)(C)C)cc3)cc2)Oc2ccccc2-n2cccc2C1=O (racemic)	10
C#Cc1ccc(SCc2ccc(C3(CC)Oc4ccccc4-n4cccc4C3=O)cc2)cc1 (racemic)	15
CCC1(c2ccc(CSc3c(C)cccc3Cl)cc2)Oc2ccccc2-n2cccc2C1=O (racemic)	3
CCC1(c2ccc(CSc3c(Cl)cccc3Cl)cc2)Oc2ccccc2-n2cccc2C1=O (racemic)	20
CCC1(c2ccc(CSc3cccc(Cl)c3Cl)cc2)Oc2ccccc2-n2cccc2C1=O (racemic)	3
CCC1(c2ccc(CSc3cc(Cl)ccc3Cl)cc2)Oc2ccccc2-n2cccc2C1=O (racemic)	14
CCC1(c2ccc(CSc3ccc(Cl)cc3Cl)cc2)Oc2ccccc2-n2cccc2C1=O (racemic)	22.5
CCC1(c2ccc(CSc3ccc(Cl)c(Cl)c3)cc2)Oc2ccccc2-n2cccc2C1=O (racemic)	10

Compound	IC50 [µM]
CCC1(c2ccc(CSc3ccc(F)cc3F)cc2)Oc2ccccc2-n2cccc2C1=O (racemic)	10
CCC1(c2ccc(CSc3ccc(F)cc3Cl)cc2)Oc2ccccc2-n2cccc2C1=O (racemic)	2.5
CCC1(c2ccc(CSc3ccc(F)c(Cl)c3)cc2)Oc2ccccc2-n2cccc2C1=O (racemic)	11
CCC1(c2ccc(CSc3cc(OC)ccc3OC)cc2)Oc2ccccc2-n2cccc2C1=O (racemic)	35
CCC1(c2ccc(CSc3ccc(I)cc3Cl)cc2)Oc2ccccc2-n2cccc2C1=O (racemic)	2
CCC1(c2ccc(CSc3c(F)c(F)cc(F)c3F)cc2)Oc2ccccc2-n2cccc2C1=O (racemic)	8
CCC1(c2ccc(CSc3ccccn3)cc2)Oc2ccccc2-n2cccc2C1=O (racemic)	4.5
CCC1(c2ccc(CSc3ncc[nH]3)cc2)Oc2ccccc2-n2cccc2C1=O (racemic)	3.5
CCC1(c2ccc(CSc3cnccn3)cc2)Oc2ccccc2-n2cccc2C1=O (racemic)	7
CCC1(c2ccc(CSc3ncccn3)cc2)Oc2ccccc2-n2cccc2C1=O (racemic)	7
CCC1(c2ccc(COc3ccc(I)cc3Cl)cc2)Oc2ccccc2-n2cccc2C1=O (racemic)	1.2
CCC1(c2ccc(COc3cccc(CCO)c3)cc2)Oc2ccccc2-n2cccc2C1=O (racemic)	8
CCN(CC)CCc1cccc(OCc2ccc(C3(CC)Oc4ccccc4-n4cccc4C3=O)cc2)c1 (racemic)	200
CCC1(c2ccc(COc3cccc(CCN4CCCC4)c3)cc2)Oc2ccccc2-n2cccc2C1=O (racemic)	150
O=C1c2cccn2-c2ccccc2OC1c1ccc(CSc2ccccc2)cc1 (racemic)	4
O=C1c2cccn2-c2ccccc2OC1c1ccc(CSc2ccccc2Cl)cc1 (racemic)	4.4
O=C1c2cccn2-c2ccccc2OC1c1ccc(CSc2cccc(C(F)(F)F)c2)cc1 (racemic)	9
CCC1(c2ccc(CSc3ccccc3Cl)cc2)Sc2ccccc2-n2cccc2C1=O (racemic)	5
CCC1(c2ccc(CSc3ccc(C#C[Si](C)(C)C)cc3)cc2)Sc2ccccc2-n2cccc2C1=O (racemic)	2
O=C1c2cccn2-c2ccccc2SC1c1ccccc1 (racemic)	130
O=C1c2cccn2-c2ccccc2OC1c1ccccc1 (racemic)	100
CCC1(c2ccccc2)Oc2ccccc2-n2cccc2C1=O (racemic)	85
CCC1(c2ccc(C)cc2)Oc2ccccc2-n2cccc2C1=O (racemic)	80
CCC1(c2ccc(CSc3c(Cl)cccc3Cl)cc2)Oc2ccccc2-n2cccc2C1=O (single isomer, unassigned; (+))	7.5
CCC1(c2ccc(CSc3c(Cl)cccc3Cl)cc2)Oc2ccccc2-n2cccc2C1=O (single isomer, unassigned; (-))	40
